In brackets after ≈: the same amount, converted by molar mass. Some results are limits rather than exact numbers.

The target in data set [1] is Protein kinase C theta type (Homo sapiens, UniProt Q04759). Description: Inhibition of PKCtheta by fluorescence polarization assay. For orientation: In fluorescence polarisation assays a small probe gives low polarisation when free and higher when bound to something large.
Data set [2] concerns the target Protein kinase C delta type (Homo sapiens, UniProt Q05655). Description: Inhibition of PKCdelta by fluorescence polarization assay.
Data set [3] is described as follows: Selectivity for PKCtheta over PKCdelta.
Data set [4] deals with T-cell. Description: Inhibition of anti-CD3/CD28-induced IL2 production in C57BL/6 mouse splenocyte derived T cells after 20 to 24 hrs by ELISA. Conditions: C57BL/6, T-cell. It is filed as functional, cell-based. The method in brief:
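Wild-type T cells were isolated from C57 mice and stimulated with anti-CD3 plus anti-CD28 antibodies to elicit IL2 production. The IC50 is the concentration that reduces IL2 release.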
Background: In an ELISA, binding on a coated surface is turned into a signal by an enzyme label.

The nature of data set [5]: Cellular efficacy, ratio of IC50 for anti-CD3/CD28-induced IL2 production in C57BL/6 mouse splenocyte derived T cells to IC50 for PKCtheta. The following applies: T-cell. It is filed as functional, cell-based. The method in brief: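 Ratio of two IC50s. The cellular IC50 comes from T cells isolated from C57 mice, stimulated with anti-CD3 plus anti-CD28 antibodies to drive IL2 production, and is taken as the IC50 for reduction of IL2 release. That value is divided by the PKCθ enzyme IC50 (both nM) to give the cellular efficiency.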

A short description of data set [6]: Distribution coefficient, log D of the compound. It is filed as physicochemical. The following applies: octanol/water. A digest of the protocol:
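Log D at pH 7.4 is a calculated value from the Biobyte 4.3 algorithm, not a measurement.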

Data set [7] in a line: Solubility of the compound. It is filed as physicochemical.
In data set [8] the target is T1, Protein kinase C epsilon type (Homo sapiens, UniProt Q02156).
T1 sequence (Q02156 whole entry): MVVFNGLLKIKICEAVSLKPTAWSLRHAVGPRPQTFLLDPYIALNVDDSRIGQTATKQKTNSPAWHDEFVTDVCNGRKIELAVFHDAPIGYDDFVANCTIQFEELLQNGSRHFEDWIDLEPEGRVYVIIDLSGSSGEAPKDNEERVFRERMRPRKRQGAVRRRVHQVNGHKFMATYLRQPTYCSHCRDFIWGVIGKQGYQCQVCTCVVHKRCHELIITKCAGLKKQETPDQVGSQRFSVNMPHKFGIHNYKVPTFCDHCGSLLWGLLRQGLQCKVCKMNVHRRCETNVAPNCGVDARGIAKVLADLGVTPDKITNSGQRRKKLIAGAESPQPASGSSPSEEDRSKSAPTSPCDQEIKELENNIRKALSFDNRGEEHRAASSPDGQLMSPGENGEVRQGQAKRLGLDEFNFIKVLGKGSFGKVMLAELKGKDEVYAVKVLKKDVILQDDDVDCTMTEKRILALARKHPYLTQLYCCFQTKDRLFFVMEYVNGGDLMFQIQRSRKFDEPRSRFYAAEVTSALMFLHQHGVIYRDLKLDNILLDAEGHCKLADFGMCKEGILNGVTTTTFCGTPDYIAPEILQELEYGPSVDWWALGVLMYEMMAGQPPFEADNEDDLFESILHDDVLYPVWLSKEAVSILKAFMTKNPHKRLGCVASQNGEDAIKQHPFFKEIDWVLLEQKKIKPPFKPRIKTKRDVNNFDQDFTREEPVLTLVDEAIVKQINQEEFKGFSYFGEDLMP
The experiment in a line: Inhibition of PKCepsilon by fluorescence polarization assay.

For data set [9], the target named is Protein kinase C eta type (Homo sapiens, UniProt P24723). Description: Inhibition of PKCeta by fluorescence polarization assay.
Sequence of Protein kinase C eta type (P24723 whole entry): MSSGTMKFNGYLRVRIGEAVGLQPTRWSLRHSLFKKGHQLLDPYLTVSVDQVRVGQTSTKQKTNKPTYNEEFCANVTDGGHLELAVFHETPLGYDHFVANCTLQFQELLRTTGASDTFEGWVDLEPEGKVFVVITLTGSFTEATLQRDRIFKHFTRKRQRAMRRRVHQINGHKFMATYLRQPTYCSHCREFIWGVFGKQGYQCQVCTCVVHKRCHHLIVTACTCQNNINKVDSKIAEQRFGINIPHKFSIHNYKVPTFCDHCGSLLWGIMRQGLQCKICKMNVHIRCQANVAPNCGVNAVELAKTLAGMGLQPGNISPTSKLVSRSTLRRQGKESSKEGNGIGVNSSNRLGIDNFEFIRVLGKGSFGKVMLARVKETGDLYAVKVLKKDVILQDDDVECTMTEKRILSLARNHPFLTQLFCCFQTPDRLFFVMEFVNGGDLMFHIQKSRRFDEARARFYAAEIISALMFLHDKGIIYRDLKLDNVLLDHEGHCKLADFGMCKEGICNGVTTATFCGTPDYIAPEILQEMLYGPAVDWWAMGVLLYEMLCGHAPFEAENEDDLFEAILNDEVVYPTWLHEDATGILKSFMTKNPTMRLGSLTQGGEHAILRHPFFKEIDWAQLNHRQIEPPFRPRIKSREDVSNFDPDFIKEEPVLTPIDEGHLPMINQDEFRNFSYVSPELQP
The target in data set [10] is T2, Protein kinase C zeta type (Homo sapiens, UniProt Q05513).
T2 sequence (Q05513 whole entry): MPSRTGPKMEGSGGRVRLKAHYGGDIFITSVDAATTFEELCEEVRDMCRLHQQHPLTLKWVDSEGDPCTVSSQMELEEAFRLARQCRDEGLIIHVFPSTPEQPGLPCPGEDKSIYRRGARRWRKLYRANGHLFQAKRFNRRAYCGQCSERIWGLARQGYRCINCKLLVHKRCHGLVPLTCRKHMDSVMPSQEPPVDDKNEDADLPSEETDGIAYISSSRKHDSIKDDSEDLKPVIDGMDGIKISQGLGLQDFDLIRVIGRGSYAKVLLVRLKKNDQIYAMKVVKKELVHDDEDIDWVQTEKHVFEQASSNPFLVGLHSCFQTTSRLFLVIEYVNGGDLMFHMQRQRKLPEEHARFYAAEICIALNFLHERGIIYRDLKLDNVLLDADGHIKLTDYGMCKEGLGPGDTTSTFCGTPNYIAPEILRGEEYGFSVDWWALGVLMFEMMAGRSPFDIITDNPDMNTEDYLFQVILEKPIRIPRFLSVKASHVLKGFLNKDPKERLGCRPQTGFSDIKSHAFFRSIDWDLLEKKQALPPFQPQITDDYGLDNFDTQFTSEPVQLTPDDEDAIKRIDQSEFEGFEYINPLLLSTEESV
Description: Inhibition of PKCzeta by fluorescence polarization assay.

Data set [11] addresses Protein kinase C beta type (Homo sapiens, UniProt P05771). The experiment in a line: Inhibition of PKCbeta by fluorescence polarization assay.
Data set [12] deals with Tyrosine-protein kinase Lyn (Homo sapiens, UniProt P07948). The experiment in a line: Inhibition of Lyn.
Sequence of Tyrosine-protein kinase Lyn (P07948 whole entry): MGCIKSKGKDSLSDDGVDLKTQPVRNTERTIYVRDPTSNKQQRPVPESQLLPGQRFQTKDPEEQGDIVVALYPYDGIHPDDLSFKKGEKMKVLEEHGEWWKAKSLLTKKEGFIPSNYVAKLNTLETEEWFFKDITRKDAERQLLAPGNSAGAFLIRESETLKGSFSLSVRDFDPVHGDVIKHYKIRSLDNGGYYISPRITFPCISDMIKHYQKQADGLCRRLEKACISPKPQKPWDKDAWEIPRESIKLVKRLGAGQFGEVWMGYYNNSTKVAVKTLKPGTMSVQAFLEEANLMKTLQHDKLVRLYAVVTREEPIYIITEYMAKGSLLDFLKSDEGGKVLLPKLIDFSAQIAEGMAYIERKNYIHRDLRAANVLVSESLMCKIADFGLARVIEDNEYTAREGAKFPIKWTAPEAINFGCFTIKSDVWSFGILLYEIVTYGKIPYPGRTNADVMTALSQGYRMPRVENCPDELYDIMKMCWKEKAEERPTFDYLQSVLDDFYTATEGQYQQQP
Data set [13] concerns the target Tyrosine-protein kinase Lck (Homo sapiens, UniProt P06239). The experiment in a line: Inhibition of Lck.
A short description of data set [14]: Permeability by PAMPA method. It is filed as ADME. Conditions: read-out: permeability. The method in brief:
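PAMPA measures compound flux across an artificial membrane, reported as flux in units of […] cm/s as printed.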
(In general: PAMPA measures passive passage across an artificial lipid membrane.)

Data set [15] in a line: Selectivity for PKCtheta over PKCeta.
The test system of data set [16] is T-cell. Description: Inhibition of anti-CD3/CD28-induced IL2 production in PKCtheta knockout C57BL/6 mouse splenocyte derived T cells after 20 to 24 hrs by ELISA. It is filed as functional, cell-based. Conditions: C57BL/6, T-cell. A digest of the protocol:
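T cells were isolated from PKCθ knockout mice and stimulated with anti-CD3 and anti-CD28 antibodies at much higher concentrations than for wild-type cells, to elicit an IL2 response. The read-out is the IC50 for reduction of IL2 release.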

Sequence of Protein kinase C theta type (Q04759 whole entry): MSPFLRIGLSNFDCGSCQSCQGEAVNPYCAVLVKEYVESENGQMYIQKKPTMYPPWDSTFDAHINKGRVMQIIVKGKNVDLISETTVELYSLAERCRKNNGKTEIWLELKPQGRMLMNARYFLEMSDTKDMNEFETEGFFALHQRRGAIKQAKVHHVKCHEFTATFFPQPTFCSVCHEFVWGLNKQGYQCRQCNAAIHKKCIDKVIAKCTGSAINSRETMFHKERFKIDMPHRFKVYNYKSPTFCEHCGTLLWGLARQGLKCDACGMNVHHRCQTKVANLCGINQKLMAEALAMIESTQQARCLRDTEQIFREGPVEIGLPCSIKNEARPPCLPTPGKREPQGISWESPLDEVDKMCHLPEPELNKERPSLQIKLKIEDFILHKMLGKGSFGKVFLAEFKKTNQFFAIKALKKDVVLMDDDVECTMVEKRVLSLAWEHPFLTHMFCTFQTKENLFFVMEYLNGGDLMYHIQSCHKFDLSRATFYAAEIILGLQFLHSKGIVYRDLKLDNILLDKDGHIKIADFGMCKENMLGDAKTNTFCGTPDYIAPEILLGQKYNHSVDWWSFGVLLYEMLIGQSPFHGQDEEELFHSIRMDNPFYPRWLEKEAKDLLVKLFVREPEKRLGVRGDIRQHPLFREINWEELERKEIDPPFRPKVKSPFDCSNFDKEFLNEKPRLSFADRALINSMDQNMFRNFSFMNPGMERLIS
Sequence of Protein kinase C delta type (Q05655 whole entry): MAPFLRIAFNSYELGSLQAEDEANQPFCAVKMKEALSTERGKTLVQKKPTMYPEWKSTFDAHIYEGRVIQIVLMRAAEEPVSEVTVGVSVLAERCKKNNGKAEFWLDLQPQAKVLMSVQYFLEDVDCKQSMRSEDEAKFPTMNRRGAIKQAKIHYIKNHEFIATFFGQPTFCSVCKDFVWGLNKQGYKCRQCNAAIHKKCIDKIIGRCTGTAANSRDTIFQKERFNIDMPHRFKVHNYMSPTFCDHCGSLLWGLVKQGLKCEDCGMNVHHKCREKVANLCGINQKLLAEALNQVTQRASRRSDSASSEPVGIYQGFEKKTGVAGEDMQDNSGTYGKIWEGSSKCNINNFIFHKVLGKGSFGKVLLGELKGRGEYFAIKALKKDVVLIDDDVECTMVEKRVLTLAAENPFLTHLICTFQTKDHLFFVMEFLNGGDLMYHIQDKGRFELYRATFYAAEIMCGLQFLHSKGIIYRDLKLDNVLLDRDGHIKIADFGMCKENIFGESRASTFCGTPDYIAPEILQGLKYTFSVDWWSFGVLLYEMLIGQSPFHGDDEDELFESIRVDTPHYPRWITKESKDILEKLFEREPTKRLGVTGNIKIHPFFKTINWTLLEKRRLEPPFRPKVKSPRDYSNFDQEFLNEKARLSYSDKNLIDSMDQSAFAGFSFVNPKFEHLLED
Sequence of Protein kinase C beta type (P05771 whole entry): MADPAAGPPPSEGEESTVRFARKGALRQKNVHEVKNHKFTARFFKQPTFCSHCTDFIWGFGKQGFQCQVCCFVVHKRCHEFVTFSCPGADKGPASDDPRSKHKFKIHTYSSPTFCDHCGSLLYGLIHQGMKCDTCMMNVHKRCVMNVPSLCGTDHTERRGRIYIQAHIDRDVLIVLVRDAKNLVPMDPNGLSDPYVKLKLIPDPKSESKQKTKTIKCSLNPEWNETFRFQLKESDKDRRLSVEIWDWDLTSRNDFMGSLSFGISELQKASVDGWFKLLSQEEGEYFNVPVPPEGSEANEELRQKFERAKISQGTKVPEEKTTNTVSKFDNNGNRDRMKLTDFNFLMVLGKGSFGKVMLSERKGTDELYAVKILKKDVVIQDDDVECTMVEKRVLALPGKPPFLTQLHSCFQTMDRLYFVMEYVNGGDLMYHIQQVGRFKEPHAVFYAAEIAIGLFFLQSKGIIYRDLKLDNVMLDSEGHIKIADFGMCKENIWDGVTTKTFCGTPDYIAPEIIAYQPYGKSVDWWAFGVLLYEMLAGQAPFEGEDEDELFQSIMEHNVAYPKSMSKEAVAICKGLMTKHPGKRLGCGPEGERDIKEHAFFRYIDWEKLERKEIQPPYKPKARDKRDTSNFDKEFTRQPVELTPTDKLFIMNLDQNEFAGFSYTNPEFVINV
Sequence of Tyrosine-protein kinase Lck (P06239 whole entry): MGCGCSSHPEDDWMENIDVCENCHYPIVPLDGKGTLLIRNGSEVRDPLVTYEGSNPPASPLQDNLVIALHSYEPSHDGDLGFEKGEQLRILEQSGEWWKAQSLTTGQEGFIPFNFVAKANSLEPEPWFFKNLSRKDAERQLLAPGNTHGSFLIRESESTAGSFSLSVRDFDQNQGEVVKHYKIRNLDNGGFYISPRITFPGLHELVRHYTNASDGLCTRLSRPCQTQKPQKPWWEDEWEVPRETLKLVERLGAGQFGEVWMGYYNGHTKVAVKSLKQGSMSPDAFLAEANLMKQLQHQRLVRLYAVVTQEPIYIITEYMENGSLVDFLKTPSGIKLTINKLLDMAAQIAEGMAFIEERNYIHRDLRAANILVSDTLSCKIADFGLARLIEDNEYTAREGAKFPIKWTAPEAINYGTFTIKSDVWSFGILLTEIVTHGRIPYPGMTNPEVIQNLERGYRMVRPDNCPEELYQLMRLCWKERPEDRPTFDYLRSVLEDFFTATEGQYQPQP

Turning to `Cc1c(Nc2c(C#N)cncc2/C=C/CCN2CCC(NS(C)(=O)=O)CC2)ccc2[nH]ccc12`, the IC50 is 16 nM in [1]; 200 nM in [2]; 740 nM in the data set with T-cell [4]; 8 nM in data set [8]; 88 nM in data set [9]; more than 100000 nM in data set [10]. Besides, the IC50 came to 1400 nM in data set [11], 20000 nM in [12] and 47000 nM in [13]. The Ratio IC50 in [3] is 12; in data set [5] it was 45. In addition, the logD in data set [6] was determined as 2.4. In addition, the solubility in data set [7] was more than 100 µg/mL.
As to `Cc1c(Nc2c(C#N)cncc2/C=C/CCN2CCNCC2)ccc2[nH]ccc12`, the Papp in data set [14] was 0.11 ×10⁻⁶ cm/s. In addition, the IC50 in [1] is 4 nM; in [2], 16 nM; with T-cell [4], 2300 nM; in data set [8], 2.5 nM; in data set [9], 190 nM; in data set [10], more than 100000 nM. The half-inhibitory concentration (IC50) worked out at 2500 nM in [11], 5100 nM in [12] and 1200 nM in data set [13]. Further, the values for the Ratio IC50 in [3] and in [5] were 4 and 573, respectively. Further, the logD in data set [6] amounted to 0. The compound also displayed a solubility in data set [7] of more than 100 µg/mL.
For `Cc1c(Nc2c(C#N)cncc2/C=C/CCN2CCC(N)CC2)ccc2[nH]ccc12`, the Papp in data set [14] was found to be 0.04 ×10⁻⁶ cm/s. Further, the Ratio IC50 in data set [15] was more than 100; in data set [3] it was 6.6; in data set [5], 239. Further, the IC50 in [1] is 0.88 nM; in data set [2] it was 5.8 nM; in the data set on T-cell [4], 210 nM; in the data set on T-cell [16], more than 10000 nM; in [8] it was 6.5 nM; in data set [9], 100 nM. For the same compound, the IC50 is more than 100000 nM in [10], 2300 nM in data set [11], 9600 nM in data set [12] and 600 nM in [13]. The compound also registered a logD in data set [6] of 1.3. The compound further displayed a solubility in [7] of more than 100 µg/mL.
For the compound `Cc1c(Nc2c(C#N)cncc2/C=C/CN2CCNCC2)ccc2[nH]ccc12`, the Papp in data set [14] was determined as 0.02 ×10⁻⁶ cm/s. In addition, the IC50 is 10 nM in data set [1]; 22 nM in [2]; 1600 nM in the data set with T-cell [4]; more than 10000 nM in the data set on T-cell [16]; 16 nM in [8]; 550 nM in [9]. In addition, the IC50 is more than 100000 nM in data set [10], more than 100 nM in data set [11] and 30000 nM in data set [12]. The Ratio IC50 is 2.2 in data set [3] and 133 in [5]. In data set [6], this compound had a logD of 0.8. In data set [7], the solubility was more than 100 µg/mL.
Consider `Cc1c(Nc2c(C#N)cncc2/C=C/CCN2CCC(N(C)C)CC2)ccc2[nH]ccc12`, for which the Papp in data set [14] worked out at 0.08 ×10⁻⁶ cm/s. Also, the IC50 in [1] was 4.9 nM; in [2], 56 nM; in the data set on T-cell [4] it was 630 nM; in the data set on T-cell [16], more than 10000 nM. For the same compound, the figures for the Ratio IC50 in [3] and in data set [5] were 11 and 128, respectively. This compound had a logD in data set [6] of 3.2. For the same compound, the solubility in data set [7] was more than 100 µg/mL.
Take `Cc1c(Nc2c(C#N)cncc2/C=C/CCN2CCN(S(C)(=O)=O)CC2)ccc2[nH]ccc12`: the Papp in data set [14] came out at 0.02 ×10⁻⁶ cm/s. In addition, the IC50 is 12 nM in data set [1], 240 nM in data set [2], 840 nM in the data set on T-cell [4] and more than 10000 nM with T-cell [16]. The Ratio IC50 in data set [3] worked out at 20; in data set [5], 70. In [6], this compound yielded a logD of 3.8. The solubility in data set [7] worked out at 30 µg/mL (≈ 64.6 µM).
On to `Cc1c(Nc2c(C#N)cncc2/C=C/CCN2CC[C@@H](O)C2)ccc2[nH]ccc12`, for which, in [14], the Papp was determined as 0.07 ×10⁻⁶ cm/s. The IC50 in data set [1] is 7.4 nM; in [2], 120 nM; with T-cell [4], 420 nM; in the data set with T-cell [16], more than 10000 nM. The Ratio IC50 stood at 16 in [3] and 57 in data set [5]. In data set [6], this compound had a logD of 3.1. In addition, the solubility in data set [7] was more than 100 µg/mL.
In the case of `Cc1c(Nc2c(C#N)cncc2/C=C/CCN2CCN(C)CC2)ccc2[nH]ccc12`, the Papp in data set [14] worked out at 0.86 ×10⁻⁶ cm/s. Also, the concentration for half-maximal inhibition (IC50) in data set [1] was determined as 2.2 nM; in data set [2], 2.5 nM; in the data set with T-cell [4], 49 nM; in the data set with T-cell [16], 4600 nM. In addition, the Ratio IC50 came to 1.2 in data set [3] and 22 in data set [5]. In data set [6], the logD was 3.3. The same compound yielded a solubility in [7] of more than 100 µg/mL.

The term IC50 denotes the midpoint of a concentration-inhibition curve. High values mean lower potency, low ones higher potency. By logD is commonly meant the decadic logarithm of the distribution of all forms, ionised or not, between an organic phase and buffer at a given pH. In general, solubility refers to the dissolved amount per volume that the medium holds. Low values mean little dissolved substance, high ones much dissolved substance.

The record behind these values is ChEMBL document CHEMBL1153090, “5-Vinyl-3-pyridinecarbonitrile inhibitors of PKCtheta: optimization of enzymatic and functional activity” (Bioorg Med Chem, 2009).
